According to article PMC5987874 (The Journal of General Physiology, 2018):
Numbering of substitutions follows the chain as printed. Where “and” joins values, the source holds several entries; their conditions need not be identical. Equal entries are not always repeated. Where two headings read alike, the source gives them in different places.

Tests used:
[1] = target: T1, human Hv1 WT (Homo sapiens, UniProt Q96D96); experiment: Whole-cell voltage clamp, Zn^2+ modulation of GAQ gating; format: cell-based
T1 sequence (Q96D96 1-273): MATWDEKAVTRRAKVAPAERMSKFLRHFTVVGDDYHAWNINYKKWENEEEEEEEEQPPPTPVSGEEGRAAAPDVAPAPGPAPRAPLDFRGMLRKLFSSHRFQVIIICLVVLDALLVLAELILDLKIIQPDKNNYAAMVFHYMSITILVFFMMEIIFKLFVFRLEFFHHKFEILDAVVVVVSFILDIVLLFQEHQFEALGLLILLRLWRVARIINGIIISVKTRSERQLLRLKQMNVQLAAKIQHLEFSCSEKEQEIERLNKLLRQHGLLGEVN
Method in brief: (§1)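 Whole-cell patch clamp at ~21°C. Pipette and bath (mM): ~80 TMA-MeSO3, 100 Bis-Tris, 8 HCl, pH 6.5, 310–320 mOsm. ZnCl2 was diluted into bath solution and applied by gravity superfusion, at least 2 min per change. Test step voltage was set per construct from its V0.5. G_STEP = end-of-step current/(V−V_REV). Effect = 1 − G_Zn/G_control, fitted to the Hill equation. IC50 and nH are means ± SEM from separate cells. ΔpIC50 was tested by unpaired t test, P<0.05.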

[2] = target: T2, human Hv1 E119H-H193A (Homo sapiens, UniProt Q96D96, E119H/H193A); experiment: as above; format: cell-based
T2 sequence (Q96D96 1-273 E119H/H193A): T1 sequence (Q96D96 1-273) with E119H, H193A
Method in brief: as §1

[3] = target: T3, human Hv1 H140A-H193A (Homo sapiens, UniProt Q96D96, H140A/H193A); details: double mutant; ref Ramsey et al., 2006; cited from earlier work
T3 sequence (Q96D96 1-273 H140A/H193A): T1 sequence (Q96D96 1-273) with H140A, H193A

[4] = target: T4, human Hv1 D130H (D^1.69H) (Homo sapiens, UniProt Q96D96, D130H); experiment: Whole-cell voltage clamp, Zn^2+ modulation of GAQ gating; format: cell-based
T4 sequence (Q96D96 1-273 D130H): T1 sequence (Q96D96 1-273) with D130H
Method in brief: as §1

[5] = target: T5, human Hv1 E119H-H140A-H193A (Homo sapiens, UniProt Q96D96, E119H/H140A/H193A); experiment: as above; format: cell-based
T5 sequence (Q96D96 1-273 E119H/H140A/H193A): T1 sequence (Q96D96 1-273) with E119H, H140A, H193A
Method in brief: as §1

[6] = target: T6, human Hv1 D130H-H140A (Homo sapiens, UniProt Q96D96, D130H/H140A); experiment: as above; format: cell-based
T6 sequence (Q96D96 1-273 D130H/H140A): T1 sequence (Q96D96 1-273) with D130H, H140A
Method in brief: as §1

[7] = VSTEP 100 mV, calculated as log (IC50)
[8] = read-out: IC50, fit of the mean data to a Hill function, Fig. 4A
[9] = read-out: IC50, fit of the mean data to a Hill function, Fig. 4C

[Cl-].[Cl-].[Zn+2] [Zn^2+, ZnCl2]
nH, fit of the mean data to a Hill function ([1]; Fig. 2C): 0.8
Hill value ([1]; VSTEP 100 mV): 0.81
pIC50 [1, 7]: 5.44
Mean ΔpIC50 = (pIC50_1 - pIC50_2) ([2]; E119H-H193A vs H193A): 1.38
nH, fit of the mean data to a Hill function ([2]; Fig. 4A): 0.7
Hill value ([2]; VSTEP 100 mV): 0.86
pIC50 [2, 7]: 5.45
IC50 [2, 8]: 4.2 µM
Zn^2+ sensitivity [3]: essentially insensitive to submillimolar
Mean ΔpIC50 = (pIC50_1 - pIC50_2) ([4]; D130H vs WT): 0.22
nH, fit of the mean data to a Hill function ([4]; Fig. 4C): 0.7
Hill value ([4]; VSTEP 120 mV): 0.95
pIC50 ([4]; VSTEP 120 mV, calculated as log (IC50)): 5.67
IC50 [4, 9]: 2.4 µM
Mean ΔpIC50 = (pIC50_1 - pIC50_2) ([5]; E119H-H140A-H193A vs H140A-H193A, positive = increase in Zn^2+ potency): 2.4 and 2.39
nH, fit of the mean data to a Hill function ([5]; Fig. 4A): 0.7
Hill value ([5]; VSTEP 60 mV): 0.84
pIC50 ([5]; VSTEP 60 mV, calculated as log (IC50)): 5.15
change of Zn^2+ IC50 ([5]; from H140A-H193A to E119H-H140A-H193A): 2.4 fold
IC50 [5, 8]: 7.6 µM
IC50 ([5]; read-out: Mean IC50 @ VSTEP, VSTEP 60 mV, pH 6.5, mean of fits in separate cells): 7.3 µM
Mean ΔpIC50 = (pIC50_1 - pIC50_2) ([6]; D130H-H140A vs H140A): 0.01
nH, fit of the mean data to a Hill function ([6]; Fig. 4C): 0.5
Hill value ([6]; VSTEP 80 mV): 0.58
pIC50 ([6]; VSTEP 80 mV, calculated as log (IC50)): −4.42
IC50 [6, 9]: 39.7 µM
IC50 ([6]; read-out: Mean IC50 @ VSTEP, VSTEP 80 mV, pH 6.5, mean of fits in separate cells): 41.5 µM
